Series [1] relates to Plasmodium falciparum. As to the kind of experiment: Antiplasmodial activity against Plasmodium falciparum Dd2 infected in […] after 72 hrs by SYBR green assay. The note with it: Dd2, 72 h. In kind it is functional, organism-based.
Series [2] has as its system Plasmodium falciparum. As to the kind of experiment: Antiplasmodial activity against Plasmodium falciparum 3D7 infected in […] after 72 hrs by SYBR green assay. In kind it is functional, organism-based. Conditions: 3D7, 72 h.
A short description of series [3]: Cytotoxicity against human RPTEC after 4 days by alamar blue assay. The format is cell-based. Conditions: RPTEC cells, read-out: LC50. (In general: Resazurin is reduced to fluorescent resorufin, in cell work by metabolically active cells.)
The target in series [4] is T1, Dihydroorotate dehydrogenase (Plasmodium falciparum, UniProt Q54A96).
T1 sequence (Q54A96 whole entry): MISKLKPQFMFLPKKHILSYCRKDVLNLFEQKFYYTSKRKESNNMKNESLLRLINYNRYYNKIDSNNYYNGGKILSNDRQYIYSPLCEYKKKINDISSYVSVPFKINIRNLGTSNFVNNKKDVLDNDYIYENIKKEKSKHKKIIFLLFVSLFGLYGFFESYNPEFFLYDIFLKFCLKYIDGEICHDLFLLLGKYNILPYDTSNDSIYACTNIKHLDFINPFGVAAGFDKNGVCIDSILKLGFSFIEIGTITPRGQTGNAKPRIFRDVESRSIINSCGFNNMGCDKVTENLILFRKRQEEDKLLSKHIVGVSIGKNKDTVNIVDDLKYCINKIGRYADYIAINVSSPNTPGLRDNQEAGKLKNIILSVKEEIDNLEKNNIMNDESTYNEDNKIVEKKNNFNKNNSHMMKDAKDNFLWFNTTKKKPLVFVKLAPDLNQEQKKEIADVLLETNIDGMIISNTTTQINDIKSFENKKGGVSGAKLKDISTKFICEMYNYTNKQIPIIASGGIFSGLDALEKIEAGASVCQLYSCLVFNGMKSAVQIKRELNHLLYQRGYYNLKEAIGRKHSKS
The series can be described thus: Inhibition of Plasmodium falciparum DHODH after 20 mins by 2,6-dichloroindophenol-reduction based assay.

The target in series [5] is Dihydroorotate dehydrogenase (quinone), mitochondrial (Homo sapiens, UniProt Q02127). As to the kind of experiment: Inhibition of human DHODH after 20 mins by 2,6-dichloroindophenol-reduction based assay.
Sequence of Dihydroorotate dehydrogenase (quinone), mitochondrial (Q02127 whole entry): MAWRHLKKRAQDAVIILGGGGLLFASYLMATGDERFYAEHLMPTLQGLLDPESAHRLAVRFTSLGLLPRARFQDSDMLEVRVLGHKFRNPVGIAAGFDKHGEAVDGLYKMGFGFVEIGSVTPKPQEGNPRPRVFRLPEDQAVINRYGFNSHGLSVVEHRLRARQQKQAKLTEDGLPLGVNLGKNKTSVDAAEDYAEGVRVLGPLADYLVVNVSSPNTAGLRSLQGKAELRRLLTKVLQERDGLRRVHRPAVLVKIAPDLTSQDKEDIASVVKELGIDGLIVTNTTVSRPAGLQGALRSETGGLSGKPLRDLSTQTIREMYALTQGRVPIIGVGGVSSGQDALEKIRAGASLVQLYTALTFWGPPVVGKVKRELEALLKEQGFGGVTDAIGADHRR
The test system of another series is Plasmodium vivax. As to the kind of experiment: Inhibition of Plasmodium vivax DHODH after 20 mins by 2,6-dichloroindophenol-reduction based assay.
A short description of series [6]: Clearance in human liver microsomes by LC-MS/MS analysis. In kind it is ADME, Microsome. The method, boiled down:
(§1)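 Liver microsome incubation. Predicted clearance is derived from a well-stirred model corrected for microsomal and protein binding.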
On the technique in general: Microsomes from liver hold many membrane-bound enzymes, among them those of drug oxidation.

Another series deals with Plasmodium berghei. The series can be described thus: Inhibition of Plasmodium berghei DHODH after 20 mins by 2,6-dichloroindophenol-reduction based assay.
Series [7] concerns the target Voltage-gated inwardly rectifying potassium channel KCNH2 (Homo sapiens, UniProt Q12809). As to the kind of experiment: Inhibition of human ERG expressed in CHOK1 cells by whole cell voltage clamp assay. The format is cell-based, CHO-K1.
Series [8] can be described thus: Clearance in mouse liver microsomes by LC-MS/MS analysis. The format is ADME, Microsome. The method, boiled down: as §1
The next series deals with Cytochrome P450 2D6 (Homo sapiens, UniProt P10635). The series can be described thus: Inhibition of human CYP2D6 using bufuralol as substrate after 10 mins by LC-MS/MS analysis. In kind it is ADME.
Sequence of Cytochrome P450 2D6 (P10635 whole entry): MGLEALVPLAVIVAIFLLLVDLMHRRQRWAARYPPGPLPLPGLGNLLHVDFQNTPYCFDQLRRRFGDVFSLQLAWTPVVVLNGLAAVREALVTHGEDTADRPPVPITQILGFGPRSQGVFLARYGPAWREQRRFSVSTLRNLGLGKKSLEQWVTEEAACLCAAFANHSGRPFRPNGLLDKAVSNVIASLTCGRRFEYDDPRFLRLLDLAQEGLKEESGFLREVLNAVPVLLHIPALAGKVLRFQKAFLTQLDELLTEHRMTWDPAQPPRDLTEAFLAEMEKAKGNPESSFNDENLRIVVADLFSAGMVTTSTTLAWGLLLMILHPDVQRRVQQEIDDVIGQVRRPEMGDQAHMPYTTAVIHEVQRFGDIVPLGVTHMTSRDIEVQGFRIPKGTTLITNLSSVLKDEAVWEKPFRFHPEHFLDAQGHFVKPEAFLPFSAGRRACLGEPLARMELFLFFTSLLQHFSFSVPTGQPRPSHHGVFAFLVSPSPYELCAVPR
The target in the next series is T2, Cytochrome P450 1A2 (Homo sapiens, UniProt P05177).
T2 sequence (P05177 whole entry): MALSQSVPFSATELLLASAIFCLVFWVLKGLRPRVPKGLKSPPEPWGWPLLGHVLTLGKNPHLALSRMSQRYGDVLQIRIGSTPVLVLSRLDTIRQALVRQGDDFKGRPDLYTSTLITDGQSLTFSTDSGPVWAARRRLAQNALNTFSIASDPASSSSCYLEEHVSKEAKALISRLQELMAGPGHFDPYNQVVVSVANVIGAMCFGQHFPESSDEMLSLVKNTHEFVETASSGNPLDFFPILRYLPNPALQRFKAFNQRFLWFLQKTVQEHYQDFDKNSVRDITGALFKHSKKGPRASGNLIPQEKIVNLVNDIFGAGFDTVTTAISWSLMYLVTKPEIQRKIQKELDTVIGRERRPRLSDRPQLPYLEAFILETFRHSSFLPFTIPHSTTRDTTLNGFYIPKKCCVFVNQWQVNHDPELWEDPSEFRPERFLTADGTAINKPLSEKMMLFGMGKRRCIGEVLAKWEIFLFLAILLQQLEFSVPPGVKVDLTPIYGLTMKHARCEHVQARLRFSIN
As to the kind of experiment: Inhibition of human CYP1A2 using phenacetin as substrate after 10 mins by LC-MS/MS analysis. In kind it is ADME.

The target of a further series is Cytochrome P450 2C19 (Homo sapiens, UniProt P33261). As to the kind of experiment: Inhibition of human CYP2C19 using S-mephenytoin as substrate after 45 mins by LC-MS/MS analysis. In kind it is ADME.
Sequence of Cytochrome P450 2C19 (P33261 whole entry): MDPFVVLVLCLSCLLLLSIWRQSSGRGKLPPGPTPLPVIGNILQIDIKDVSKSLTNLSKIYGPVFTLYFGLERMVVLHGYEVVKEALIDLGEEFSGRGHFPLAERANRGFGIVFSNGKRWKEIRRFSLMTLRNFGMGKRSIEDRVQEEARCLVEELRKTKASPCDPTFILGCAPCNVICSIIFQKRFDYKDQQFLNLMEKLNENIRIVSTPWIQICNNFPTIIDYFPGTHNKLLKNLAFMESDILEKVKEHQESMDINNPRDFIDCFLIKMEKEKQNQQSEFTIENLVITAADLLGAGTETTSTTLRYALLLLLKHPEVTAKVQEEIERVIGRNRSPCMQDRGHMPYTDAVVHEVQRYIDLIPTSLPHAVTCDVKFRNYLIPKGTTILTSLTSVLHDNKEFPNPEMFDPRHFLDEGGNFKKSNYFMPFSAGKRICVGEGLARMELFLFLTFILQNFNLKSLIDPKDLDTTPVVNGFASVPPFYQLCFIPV
For a further series, the target named is Cytochrome P450 2C9 (Homo sapiens, UniProt P11712). As to the kind of experiment: Inhibition of human CYP2C9 using diclofenac as substrate after 10 mins by LC-MS/MS analysis. In kind it is ADME.
Sequence of Cytochrome P450 2C9 (P11712 whole entry): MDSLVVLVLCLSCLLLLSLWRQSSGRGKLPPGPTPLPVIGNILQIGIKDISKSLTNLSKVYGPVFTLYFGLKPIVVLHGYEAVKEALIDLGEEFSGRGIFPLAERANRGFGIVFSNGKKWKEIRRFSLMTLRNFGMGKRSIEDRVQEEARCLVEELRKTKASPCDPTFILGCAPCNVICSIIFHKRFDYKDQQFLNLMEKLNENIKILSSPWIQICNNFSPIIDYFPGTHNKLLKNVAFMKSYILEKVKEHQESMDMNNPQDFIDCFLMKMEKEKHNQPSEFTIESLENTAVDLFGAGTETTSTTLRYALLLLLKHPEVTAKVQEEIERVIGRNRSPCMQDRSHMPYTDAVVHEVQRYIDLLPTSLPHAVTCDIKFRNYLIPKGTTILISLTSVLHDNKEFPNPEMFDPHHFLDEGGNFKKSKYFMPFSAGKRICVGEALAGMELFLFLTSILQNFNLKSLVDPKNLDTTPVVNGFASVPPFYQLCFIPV
Another series has as its target Cytochrome P450 3A4 (Homo sapiens, UniProt P08684). As to the kind of experiment: Inhibition of human CYP3A4 using midazolam as substrate after 5 mins by LC-MS/MS analysis. The format is ADME.

Molecules are shown by their SMILES. Calls of active or inactive are those of the source. The calls are words filed in the database; no cut-off is given here.

Sequence of Voltage-gated inwardly rectifying potassium channel KCNH2 (Q12809 whole entry): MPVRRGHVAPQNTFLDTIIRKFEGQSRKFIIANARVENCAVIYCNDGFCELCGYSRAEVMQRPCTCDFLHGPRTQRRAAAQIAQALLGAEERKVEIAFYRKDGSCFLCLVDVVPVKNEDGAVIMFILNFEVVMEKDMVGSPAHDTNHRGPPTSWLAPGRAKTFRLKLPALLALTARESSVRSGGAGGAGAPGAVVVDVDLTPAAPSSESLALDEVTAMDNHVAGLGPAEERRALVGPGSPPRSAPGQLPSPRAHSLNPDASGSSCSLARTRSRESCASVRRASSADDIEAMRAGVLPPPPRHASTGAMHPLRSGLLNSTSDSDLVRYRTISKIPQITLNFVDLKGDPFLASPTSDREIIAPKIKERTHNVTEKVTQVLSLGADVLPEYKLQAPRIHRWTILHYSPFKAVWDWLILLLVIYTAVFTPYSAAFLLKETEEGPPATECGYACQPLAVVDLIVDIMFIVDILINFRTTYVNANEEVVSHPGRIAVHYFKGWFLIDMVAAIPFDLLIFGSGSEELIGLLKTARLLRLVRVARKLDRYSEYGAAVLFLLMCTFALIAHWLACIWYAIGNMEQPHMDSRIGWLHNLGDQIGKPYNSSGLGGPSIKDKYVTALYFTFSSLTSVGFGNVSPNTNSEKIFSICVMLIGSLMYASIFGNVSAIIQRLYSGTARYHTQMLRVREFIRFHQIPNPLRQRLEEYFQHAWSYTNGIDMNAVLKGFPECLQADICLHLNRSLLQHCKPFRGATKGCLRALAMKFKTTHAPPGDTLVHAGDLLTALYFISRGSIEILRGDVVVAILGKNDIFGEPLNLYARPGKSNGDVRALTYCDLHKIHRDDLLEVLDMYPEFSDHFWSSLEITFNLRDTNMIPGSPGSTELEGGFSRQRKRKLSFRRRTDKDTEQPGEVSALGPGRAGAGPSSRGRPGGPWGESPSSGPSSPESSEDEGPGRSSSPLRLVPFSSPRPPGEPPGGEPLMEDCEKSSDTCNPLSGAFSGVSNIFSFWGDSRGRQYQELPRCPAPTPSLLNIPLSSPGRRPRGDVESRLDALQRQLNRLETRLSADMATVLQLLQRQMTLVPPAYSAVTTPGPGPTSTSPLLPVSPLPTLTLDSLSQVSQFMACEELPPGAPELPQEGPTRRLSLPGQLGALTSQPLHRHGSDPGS
Sequence of Cytochrome P450 3A4 (P08684 whole entry): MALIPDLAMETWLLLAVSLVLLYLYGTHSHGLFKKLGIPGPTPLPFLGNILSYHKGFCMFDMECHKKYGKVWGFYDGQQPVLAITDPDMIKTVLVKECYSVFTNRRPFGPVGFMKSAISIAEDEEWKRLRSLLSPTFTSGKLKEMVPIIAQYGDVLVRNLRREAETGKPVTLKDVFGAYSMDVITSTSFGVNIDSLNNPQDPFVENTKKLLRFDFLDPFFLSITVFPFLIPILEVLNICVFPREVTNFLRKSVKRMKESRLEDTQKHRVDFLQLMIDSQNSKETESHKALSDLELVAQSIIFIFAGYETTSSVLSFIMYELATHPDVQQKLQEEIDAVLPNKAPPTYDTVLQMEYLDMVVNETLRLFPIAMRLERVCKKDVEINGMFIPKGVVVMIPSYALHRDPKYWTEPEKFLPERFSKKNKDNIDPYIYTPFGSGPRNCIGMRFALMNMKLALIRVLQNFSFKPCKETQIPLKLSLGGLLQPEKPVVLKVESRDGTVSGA

With `O=C(NC1CC1)c1ccc(-n2c(C(F)(F)F)nc3ccccc32)s1`, the IC50 is 1710 nM in the series on Plasmodium falciparum [1], 830 nM with Plasmodium falciparum [2], 570 nM in series [4] and greater than 30000 nM in series [5]. In addition, the CC50 at 96 h in [3] is greater than 62000 nM.
With `CCCc1nc2ccccc2n1-c1ccc(C(=O)NC2CC2)s1`, the IC50 was found to be 630 nM in the series with Plasmodium falciparum [1], 390 nM in the series on Plasmodium falciparum [2], 180 nM in series [4] and 15100 nM in series [5]. The CC50 at 96 h in [3] is greater than 62000 nM.
On to `CCCNC(=O)c1ccc(-n2cnc3ccccc32)s1`, for which the IC50 is 1100 nM in the series with Plasmodium falciparum [1], 470 nM in the series on Plasmodium falciparum [2], 700 nM in series [4] and greater than 30000 nM in [5]. In addition, in series [3], the CC50 at 96 h is greater than 62000 nM.
With `CCc1nc2ccccc2n1-c1ccc(C(=O)NC2CC2)s1`, the IC50 in the series on Plasmodium falciparum [1] amounted to 180 nM; in the series on Plasmodium falciparum [2] it was 120 nM; in [4] it was 110 nM. In addition, the CC50 at 96 h in series [3] was greater than 62000 nM.
On to `Cc1nc2cc(OC(F)(F)F)ccc2n1-c1ccc(C(=O)NC2CC2)s1`, for which the IC50 is 9 nM in the series with Plasmodium falciparum [1]; 7 nM in the series with Plasmodium falciparum [2]; less than 2800 nM in [7]; 22 nM in [4]; 100 nM at Cytochrome P450 2D6. Further, the inhibition result with Plasmodium vivax and with Plasmodium berghei was “Active” throughout. Also, the CLhep predicted was 7 mL/min/kg in series [6] and 43 mL/min/kg in [8].
For `Cc1nc2c(OC(F)F)cccc2n1-c1ccc(C(=O)NC2CC2)s1`, the IC50 against Cytochrome P450 1A2 is greater than 10000 nM; against Cytochrome P450 2C19, greater than 10000 nM; with Plasmodium falciparum [1] it was 26 nM; in the series on Plasmodium falciparum [2], 19 nM; on Cytochrome P450 2C9, greater than 10000 nM; in [7], 28800 nM. In addition, the IC50 against Cytochrome P450 3A4 is greater than 10000 nM; in [4], 44 nM; in series [5] it was greater than 30000 nM; against Cytochrome P450 2D6, greater than 10000 nM. Besides, the inhibition result in the series on Plasmodium vivax and in the series on Plasmodium berghei was “Active” each time. In addition, the CLhep predicted in series [6] is 4 mL/min/kg; in [8], 33 mL/min/kg.
`CN(C)c1nc2ccccc2n1-c1ccc(C(=O)NC2CC2)s1`: the IC50 in the series on Plasmodium falciparum [1] was greater than 1000 nM; in the series with Plasmodium falciparum [2], greater than 1000 nM; in series [4], 5600 nM. In series [3], the CC50 at 96 h is greater than 62000 nM.
For `CNC(=O)c1ccc(-n2cnc3ccccc32)s1`, the IC50 with Plasmodium falciparum [1] is 420 nM; with Plasmodium falciparum [2], 280 nM; in series [4], 1080 nM. The CC50 at 96 h in [3] is greater than 62000 nM.
As to `CC(C)NC(=O)c1ccc(-n2cnc3ccccc32)s1`, the values for the IC50 (with Plasmodium falciparum [1]; with Plasmodium falciparum [2]; in [4]) were 810 nM, 560 nM and 680 nM, respectively. Besides, the CC50 at 96 h in [3] is greater than 62000 nM.
Take `Cc1nc2ccccc2n1-c1ccc(C(=O)NC2CC2)s1`: the concentration for half-maximal inhibition (IC50) worked out at 110 nM in the series with Plasmodium falciparum [1], 90 nM in the series on Plasmodium falciparum [2] and 80 nM in series [4]. Also, in series [3], the CC50 at 96 h is greater than 62000 nM.
As for `COc1cccc2c1nc(C)n2-c1ccc(C(=O)NC2CC2)s1`, the “inhibition (INH)” value at Cytochrome P450 1A2 (human, 10 min) is “Not Active”; against Cytochrome P450 2C19 (human, 0.75 h) it was “Not Active”; against Cytochrome P450 2C9 (human, 10 min) it was “Not Active”; in series [7] (human, cho-k1), “Not Active”; against Cytochrome P450 3A4 (human, 5 min), “Not Active”; against Cytochrome P450 2D6 (human, 10 min), “Not Active”. In addition, the IC50 was 109 nM in the series with Plasmodium falciparum [1], 49 nM in the series with Plasmodium falciparum [2] and 162 nM in series [4]. For the same compound, the inhibition entry in the series with Plasmodium vivax and with Plasmodium berghei was “Active” in each case. Besides, the CLhep predicted in series [6] is 4 mL/min/kg; in [8], greater than 72 mL/min/kg.

In general, IC50 refers to the concentration that gives 50% inhibition. Read a low IC50 as greater potency.

These data come from ChEMBL document CHEMBL2010768, “Optimization of Potent Inhibitors of P. falciparum Dihydroorotate Dehydrogenase for the Treatment of Malaria” (ACS Med Chem Lett, 2011).
